Values after ≈ are worked out from the molar mass of the structure shown. Active and inactive are the calls of the source. The rule behind the calls is not given here.
What was measured:
[1] = tested on: HeLa; assay: Cytotoxicity against human HeLa cells after 48 hrs by MTT assay; assay type: functional, cell-based
Procedure, shortened: (§1)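 Cells grown with 10% FBS, 1% L-glutamine and antibiotics at 37 °C, 5% CO₂. Seeded at 1 × 10⁵ cells/mL and incubated 24 h. Compounds added from DMSO stocks, final DMSO <1%, for 48 h. MTT (2.5 mg/mL) added for 2 h, then OD read at 490 nm. IC50 (50% reduction in OD versus untreated) taken from dose–response curves; three independent determinations.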

[2] = Cytotoxicity against […] cells after 48 hrs by MTT assay; assay type: functional, cell-based; conditions: Mus musculus, Ehrlich; procedure, shortened: as §1
[3] = tested on: MCF7; assay: Cytotoxicity against human MCF7 cells after 48 hrs by MTT assay; assay type: functional, cell-based; conditions: MCF7, 48 h; procedure, shortened: as §1
[4] = tested on: Mus musculus; assay: Protective effect on haemopoietic system in Swiss albino mouse xenografted with […] cells assessed as change in monocytes count at 5 mg/kg, ip qd administered for 9 days measured after 14 days (reference value: 2.4 +/- 0.1 %); assay type: functional, Ehrlich; conditions: route intraperitoneal
Procedure, shortened: (§2)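 Swiss albino female mice (8 weeks, n = 10 per group) inoculated ip with EAC cells (0.2 mL of 2 × 10⁶ cells/mouse), then dosed daily for 9 days starting 24 h after inoculation. On day 14, hemoglobin, RBC, WBC and differential leukocyte counts were compared with uninoculated normal and EAC control groups; mean ± SEM.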

[5] = tested on: Mus musculus; assay: Protective effect on haemopoietic system in Swiss albino mouse xenografted with […] cells assessed as change in hemoglobin level at 10 mg/kg, ip qd administered for 9 days measured after 14 days (reference value: 5.8 +/- 0.7 g%); assay type: functional, Ehrlich; conditions: route intraperitoneal; procedure, shortened: as §2
[6] = tested on: Mus musculus; assay: Protective effect on haemopoietic system in Swiss albino mouse xenografted with […] cells assessed as RBC count at 10 mg/kg, ip qd administered for 9 days measured after 14 days; assay type: functional, organism-based; parameters: dose 10 mg/kg; conditions: Ehrlich; procedure, shortened: as §2
[7] = tested on: Mus musculus; assay: Protective effect on haemopoietic system in Swiss albino mouse xenografted with […] cells assessed as WBC count at 10 mg/kg, ip qd administered for 9 days measured after 14 days; assay type: functional, organism-based; parameters: dose 10 mg/kg; conditions: Ehrlich; procedure, shortened: as §2
[8] = tested on: Mus musculus; assay: Protective effect on haemopoietic system in Swiss albino mouse xenografted with […] cells assessed as change in lymphocytes count at 10 mg/kg, ip qd administered for 9 days measured after 14 days (reference value: 23 +/- 0.6 %); assay type: functional, Ehrlich; conditions: route intraperitoneal; procedure, shortened: as §2
[9] = tested on: Mus musculus; assay: Protective effect on haemopoietic system in Swiss albino mouse xenografted with […] cells assessed as change in neutrophils count at 10 mg/kg, ip qd administered for 9 days measured after 14 days (reference value: 73 +/- 1.3 %); assay type: functional, Ehrlich; conditions: route intraperitoneal; procedure, shortened: as §2
[10] = tested on: Mus musculus; assay: Protective effect on haemopoietic system in Swiss albino mouse xenografted with […] cells assessed as change in monocytes count at 10 mg/kg, ip qd administered for 9 days measured after 14 days (reference value: 2.4 +/- 0.1 %); assay type: functional, Ehrlich; conditions: route intraperitoneal; procedure, shortened: as §2
[11] = tested on: Mus musculus; assay: Toxicity in Swiss albino mouse xenografted with human EAC cells assessed as change in body weight at 5 mg/kg, ip qd administered for 9 days measured after 14 days (reference value: 12.2 +/- 0.8 g); assay type: organism-based, Ehrlich; parameters: dose 5 mg/kg, route intraperitoneal; conditions: in vivo, 336 h
[12] = Antitumor activity against […] cells xenografted in Swiss albino mouse assessed as mean survival time at 5 mg/kg, ip qd administered for 9 days measured after 14 days (reference value: 13.7+/- 0.4 days); assay type: functional, Ehrlich; conditions: route intraperitoneal
Procedure, shortened: (§3)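 Female Swiss albino mice, 8 weeks old and 20–25 g, received 0.2 mL of 2 × 10⁶ EAC cells/mouse i.p. on day 0. Daily dosing started 24 h later and ran 9 days; controls received sterile saline i.p. After day-14 sacrifice of five per group, mortality was recorded daily for 30 days. MST = (first + last death day)/2; %ILS = [(MST treated/MST control) − 1] × 100.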

[13] = Antitumor activity against […] cells xenografted in Swiss albino mouse assessed as increase in life span at 5 mg/kg, ip qd administered for 9 days; assay type: functional, Ehrlich; conditions: route intraperitoneal; procedure, shortened: as §3
[14] = Antitumor activity against […] cells xenografted in Swiss albino mouse assessed as change in tumor volume at 5 mg/kg, ip qd administered for 9 days measured after 14 days (reference value: 12.1 +/- 0.9 ml); assay type: functional, Ehrlich; conditions: route intraperitoneal
[15] = Antitumor activity against […] cells xenografted in Swiss albino mouse assessed as packed cell volume at 5 mg/kg, ip qd administered for 9 days measured after 14 days (reference value: 2.8 +/- 0.5 ml); assay type: functional, Ehrlich; conditions: route intraperitoneal
[16] = tested on: Mus musculus; assay: Toxicity in Swiss albino mouse xenografted with […] cells assessed as change in body weight at 10 mg/kg, ip qd administered for 9 days measured after 14 days (reference value: 12.2 +/- 0.8 g); assay type: organism-based, Ehrlich; parameters: dose 10 mg/kg, route intraperitoneal; conditions: in vivo, 336 h
[17] = Antitumor activity against […] cells xenografted in Swiss albino mouse assessed as mean survival time at 10 mg/kg, ip qd administered for 9 days measured after 14 days (reference value: 13.7+/- 0.4 days); assay type: functional, Ehrlich; conditions: route intraperitoneal; procedure, shortened: as §3
[18] = Antitumor activity against […] cells xenografted in Swiss albino mouse assessed as increase in life span at 10 mg/kg, ip qd administered for 9 days; assay type: functional, Ehrlich; conditions: route intraperitoneal; procedure, shortened: as §3
[19] = Antitumor activity against […] cells xenografted in Swiss albino mouse assessed as change in tumor volume at 10 mg/kg, ip qd administered for 9 days measured after 14 days (reference value: 12.1 +/- 0.9 ml); assay type: functional, Ehrlich; conditions: route intraperitoneal
[20] = Antitumor activity against […] cells xenografted in Swiss albino mouse assessed as packed cell volume at 10 mg/kg, ip qd administered for 9 days measured after 14 days (reference value: 2.8 +/- 0.5 ml); assay type: functional, Ehrlich; conditions: route intraperitoneal
[21] = tested on: Ehrlich; assay: Antitumor activity against […] cells xenografted in Swiss albino mouse assessed as viable tumor cell count at 10 mg/kg, ip qd administered for 9 days measured after 14 days by trypan blue assay; assay type: functional, organism-based; parameters: dose 10 mg/kg
[22] = tested on: Mus musculus; assay: Reduction in ascetic fluid volume in Swiss albino mouse xenografted with […] cells at 5 to 10 mg/kg, ip qd administered for 9 days measured after 14 days; assay type: functional, organism-based; conditions: Ehrlich
[23] = tested on: Mus musculus; assay: Protective effect on haemopoietic system in Swiss albino mouse xenografted with […] cells assessed as change in hemoglobin level at 5 mg/kg, ip qd administered for 9 days measured after 14 days (reference value: 5.8 +/- 0.7 g%); assay type: functional, Ehrlich; conditions: route intraperitoneal; procedure, shortened: as §2
[24] = tested on: Mus musculus; assay: Protective effect on haemopoietic system in Swiss albino mouse xenografted with […] cells assessed as RBC count at 5 mg/kg, ip qd administered for 9 days measured after 14 days; assay type: functional, organism-based; parameters: dose 5 mg/kg; conditions: Ehrlich; procedure, shortened: as §2
[25] = tested on: Mus musculus; assay: Protective effect on haemopoietic system in Swiss albino mouse xenografted with […] cells assessed as WBC count at 5 mg/kg, ip qd administered for 9 days measured after 14 days; assay type: functional, organism-based; parameters: dose 5 mg/kg; conditions: Ehrlich; procedure, shortened: as §2
[26] = tested on: Mus musculus; assay: Protective effect on haemopoietic system in Swiss albino mouse xenografted with […] cells assessed as change in lymphocytes count at 5 mg/kg, ip qd administered for 9 days measured after 14 days (reference value: 23 +/- 0.6 %); assay type: functional, Ehrlich; conditions: route intraperitoneal; procedure, shortened: as §2
[27] = tested on: Mus musculus; assay: Protective effect on haemopoietic system in Swiss albino mouse xenografted with […] cells assessed as change in neutrophils count at 5 mg/kg, ip qd administered for 9 days measured after 14 days (reference value: 73 +/- 1.3 %); assay type: functional, Ehrlich; conditions: route intraperitoneal; procedure, shortened: as §2
[28] = tested on: Ehrlich; assay: Antitumor activity against […] cells xenografted in Swiss albino mouse assessed as viable tumor cell count at 5 mg/kg, ip qd administered for 9 days measured after 14 days by trypan blue assay; assay type: functional, organism-based; parameters: dose 5 mg/kg

## Cc1noc2c1N=C(c1ccccc1)CC(c1ccccc1)C2C(c1ccc(Cl)cc1)C1c2onc(C)c2N=C(c2ccccc2)CC1c1ccccc1 (centres undefined)
[1]
  IC50: 55.9 µg/mL (≈ 76.9 µM)
[2]
  IC50: 60.4 µg/mL (≈ 83 µM)
[3]
  IC50: 59 µg/mL (≈ 81.1 µM)

## COc1ccc(C(C2c3onc(C)c3N=C(c3ccccc3)CC2c2ccccc2)C2c3onc(C)c3N=C(c3ccccc3)CC2c2ccccc2)cc1 (centres undefined)
[1]
  IC50: 65.9 µg/mL (≈ 91.2 µM)
[2]
  IC50: 41.9 µg/mL (≈ 58 µM)
[3]
  IC50: 57.3 µg/mL (≈ 79.3 µM)

## Cc1noc2c1N=C(c1ccco1)CC(c1ccccc1)C2C(c1ccccc1)C1c2onc(C)c2N=C(c2ccco2)CC1c1ccccc1 (centres undefined)
[4]
  Activity: 2.1%
[5]
  Activity: 7.4 g%
[6]
  Activity: Active
[7]
  Activity: Active
[8]
  Activity: 46%
[9]
  Activity: 49%
[10]
  Activity: 1.7%
[1]
  IC50: 32.7 µg/mL (≈ 48.6 µM)
[2]
  IC50: 28.9 µg/mL (≈ 43 µM)
[3]
  IC50: 35.9 µg/mL (≈ 53.4 µM)
[11]
  Activity: 10.6 g
[12]
  MSD: 14.9 days
[13]
  Activity: 8.8%
[14]
  Activity: 11 mL
[15]
  Activity: 2.1 mL
[16]
  Activity: 9.6 g
[17]
  MSD: 18.3 days
[18]
  Activity: 33.6%
[19]
  Activity: 8.5 mL
[20]
  Activity: 1.6 mL
[21]
  Activity: Active
[22]
  Activity: Active
[23]
  Activity: 6 g%
[24]
  Activity: Active
[25]
  Activity: Active
[26]
  Activity: 29%
[27]
  Activity: 63%

## Cc1ccc(C2CC(c3ccccc3)=Nc3c(C)noc3C2C(c2ccccc2)C2c3onc(C)c3N=C(c3ccccc3)CC2c2ccc(C)cc2)cc1 (centres undefined)
[1]
  IC50: 53.3 µg/mL (≈ 73.9 µM)
[2]
  IC50: 51.6 µg/mL (≈ 71.6 µM)
[3]
  IC50: 50.1 µg/mL (≈ 69.5 µM)

## Cc1ccc(C(C2c3onc(C)c3N=C(c3ccccc3)CC2c2ccccc2)C2c3onc(C)c3N=C(c3ccccc3)CC2c2ccccc2)cc1 (centres undefined)
[1]
  IC50: 38.4 µg/mL (≈ 54.3 µM)
[2]
  IC50: 48.2 µg/mL (≈ 68.2 µM)
[3]
  IC50: 41.9 µg/mL (≈ 59.3 µM)

## Cc1noc2c1N=C(c1cccs1)CC(c1ccccc1)C2C(c1ccccc1)C1c2onc(C)c2N=C(c2cccs2)CC1c1ccccc1 (centres undefined)
[4]
  Activity: 1.9%
[5]
  Activity: 8.5 g%
[6]
  Activity: Active
[7]
  Activity: Active
[8]
  Activity: 51%
[9]
  Activity: 36%
[10]
  Activity: 1.4%
[1]
  IC50: 28.5 µg/mL (≈ 40.4 µM)
[2]
  IC50: 26.1 µg/mL (≈ 37 µM)
[3]
  IC50: 24.1 µg/mL (≈ 34.2 µM)
[11]
  Activity: 8.3 g
[12]
  MSD: 17.8 days
[13]
  Activity: 29.9%
[14]
  Activity: 7.3 mL
[15]
  Activity: 1.8 mL
[28]
  Activity: Active
[16]
  Activity: 6.7 g
[17]
  MSD: 23.8 days
[18]
  Activity: 73.7%
[19]
  Activity: 4.9 mL
[20]
  Activity: 1.1 mL
[21]
  Activity: Active
[22]
  Activity: Active
[23]
  Activity: 7.3 g%
[24]
  Activity: Active
[25]
  Activity: Active
[26]
  Activity: 35%
[27]
  Activity: 54%

## COc1ccc(C2CC(c3ccccc3)=Nc3c(C)noc3C2C(c2ccccc2)C2c3onc(C)c3N=C(c3ccccc3)CC2c2ccc(OC)cc2)cc1 (centres undefined)
[1]
  IC50: 45.6 µg/mL (≈ 60.6 µM)
[2]
  IC50: 40.1 µg/mL (≈ 53.3 µM)
[3]
  IC50: 53.8 µg/mL (≈ 71.5 µM)

## Cc1ccc(C2=Nc3c(C)noc3C(C(c3ccccc3)C3c4onc(C)c4N=C(c4ccc(C)cc4)CC3c3ccccc3)C(c3ccccc3)C2)cc1 (centres undefined)
[1]
  IC50: 55.1 µg/mL (≈ 76.4 µM)
[2]
  IC50: 50.1 µg/mL (≈ 69.5 µM)
[3]
  IC50: 55.9 µg/mL (≈ 77.5 µM)

## Cc1noc2c1N=C(c1ccc(Cl)cc1)CC(c1ccccc1)C2C(c1ccccc1)C1c2onc(C)c2N=C(c2ccc(Cl)cc2)CC1c1ccccc1 (centres undefined)
[1]
  IC50: 60.2 µg/mL (≈ 79 µM)
[2]
  IC50: 58.5 µg/mL (≈ 76.8 µM)
[3]
  IC50: 61.1 µg/mL (≈ 80.2 µM)

## Cc1noc2c1N=C(c1ccccc1)CC(c1ccccc1)C2C(c1ccccc1)C1c2onc(C)c2N=C(c2ccccc2)CC1c1ccccc1 (centres undefined)
[1]
  IC50: 68.7 µg/mL (≈ 99.2 µM)
[2]
  IC50: 66.5 µg/mL (≈ 96 µM)
[3]
  IC50: 68.9 µg/mL (≈ 99.4 µM)

Reference: ChEMBL document CHEMBL1938326, “Synthesis and in vitro and in vivo anticancer activity of novel phenylmethylene bis-isoxazolo[4,5-b]azepines” (Bioorg Med Chem Lett, 2012)
